Test [1] in a line: Inhibition of Plasmodium falciparum recombinant GSK-3 by radiometric protein kinase assay. In outline:
(§1)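 His6-tagged recombinant GSK-3 expressed in E. coli (TOP10/pBAD-Thio-TOPO for P. falciparum and T. gondii, arabinose-induced; BL21(DE3)-pRARE2/pET15 for C. parvum, IPTG at 15 °C), Ni-NTA purified. Assayed with 40 μM GS-1 phosphopeptide, 15 μM γ-33P-ATP in pH 7.5 Tris buffer with MgCl2, EGTA, DTT, heparin, BSA; 30 min, 30 °C; P81 paper, phosphoric acid washes, scintillation counting. DMSO controls; dose-response IC50, triplicate points.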

Test [2] is described as follows: Inhibition of pig GSK-3 by radiometric protein kinase assay. Also on record: species or system Sus scrofa. The procedure, abridged: (§2)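 Native affinity-purified porcine GSK-3 in the radiometric assay: 40 μM GS-1 peptide, 15 μM γ-33P-ATP, pH 7.5 Tris/MgCl2/EGTA/DTT/heparin/BSA buffer, 30 min at 30 °C, P81 filter binding and scintillation counting. IC50 from dose-response curves with triplicate points; top concentration 10 or 100 μM.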

Test [3] deals with Plasmodium falciparum. As to the kind of experiment: Antiplasmodial activity against Plasmodium falciparum after 72 hrs by luciferase reporter gene assay. It counts as functional, organism-based. The note with it: 48 h, in the assay text read “48 hrs” for “72 hrs”. The procedure, abridged:
(§3)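 NF54:LUC P. falciparum erythrocytic stages (luciferase under hrp2 promoter) at 3% parasitemia, 25% hematocrit; compounds in RPMI-1640 with 1% DMSO, triplicate wells; untreated, DMSO-only and non-luciferase NF54 blank wells. […] Bright-Glo lysis, luminescence read.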
Background: A reporter such as luciferase makes a cellular process visible.

Test [4] relates to Plasmodium falciparum. The experiment in a line: Antiplasmodial activity against Plasmodium falciparum at 15 uM after 72 hrs by luciferase reporter gene assay. The format is functional. In outline:
as §3

The nature of test [5]: Inhibition of Plasmodium falciparum recombinant His6-tagged GSK-3 expressed in Escherichia coli using GS-1 peptide as substrate after 30 mins by scintillation counting analysis in presence of gamma-33P-ATP. In outline:
as §1

Test [6] in a line: Inhibition of Toxoplasma gondii recombinant His6-tagged GSK-3 expressed in Escherichia coli using GS-1 peptide as substrate after 30 mins by scintillation counting analysis in presence of gamma-33P-ATP. The format is cell-free. The procedure, abridged:
as §1

Test [7] is described as follows: Inhibition of Cryptosporidium parvum recombinant His6-tagged GSK-3 expressed in Escherichia coli using GS-1 peptide as substrate after 30 mins by scintillation counting analysis in presence of gamma-33P-ATP. The procedure, abridged: as §1
Test [8] is described as follows: Inhibition of Leishmania donovani GSK-3.
The target in test [9] is Glycogen synthase kinase-3 (Sus scrofa, UniProt B2LUN4+I6LNT8). As to the kind of experiment: Inhibition of pig GSK-3alpha/beta. In outline:
as §2

Test [10] is described as follows: Inhibition of Trypanosoma cruzi GSK-3.
Test [11] in a line: Inhibition of Trypanosoma brucei GSK-3.
Test [12] is described as follows: Inhibition of Plasmodium knowlesi recombinant His6-tagged GSK-3 expressed in Escherichia coli using GS-1 peptide as substrate after 30 mins by scintillation counting analysis in presence of gamma-33P-ATP. The procedure, abridged:
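P. knowlesi GSK3 gene in pBAD-Thio-TOPO, expressed in E. coli TOP10 (ampicillin, 37 °C, 0.02% arabinose for 4 h), Ni-NTA purified. Radiometric assay: 40 μM GS-1 peptide in buffer A pH 7.5 (MgCl2, EGTA, DTT, heparin, BSA) with 15 μM γ-33P-ATP, 30 min at 30 °C. P81 filter binding, scintillation counting. IC50 from triplicate dose-response curves.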

A value given as a limit tells only on which side of the number the result lay.

Regarding `Cc1ccccc1-c1c(C#N)c(N)nc2sc(C#N)c(N)c12`, the values for the IC50 in [1] and in test [2] were 0.51 µM and 2 µM, respectively.
In the same order, the values of `CCOc1ccccc1-c1c(C#N)c(N)nc2sc(C#N)c(N)c12` are above 10 µM and above 10 µM.
In the same order, the values of `COc1ccccc1-c1c(C#N)c(N)nc2sc(C(=O)c3ccccc3Cl)c(N)c12` are above 10 µM and above 10 µM.
In the same order, the values of `N#Cc1c(N)nc2sc(C(=O)Nc3ccc(Cl)cc3)c(N)c2c1-c1ccccc1Br` are above 10 µM and above 10 µM.
In the case of `N#Cc1c(N)nc2sc(C(=O)c3ccc(Cl)c(Cl)c3)c(N)c2c1-c1ccccc1Br`, the IC50 (commonly the concentration at which inhibition is half-maximal) was 3.8 µM in [1] and above 10 µM in [2].
In the same order, the values of `N#Cc1sc2nc(N)c(C#N)c(-c3cccs3)c2c1N` are 0.18 µM and 2.3 µM.
In the same order, the values of `N#Cc1sc2nc(N)c(C#N)c(-c3c[nH]c4ccccc34)c2c1N` are 1.6 µM and 3.5 µM.
As for `N#Cc1c(N)nc2sc(C(=O)c3cccc(C(F)(F)F)c3)c(N)c2c1-c1ccccc1Cl`, the EC50 – broadly, the concentration that produces a half-maximal response – in test [3] is 5.6 µM. Also, the IC50 in test [1] is 2.2 µM; in test [2], above 10 µM. Also, the inhibition (commonly the percentage by which the read-out fell short of the control) at 15 µM in [4] was found to be 100%.
With `N#Cc1c(N)nc2sc(C(=O)c3cccc(Cl)c3)c(N)c2c1-c1ccccc1Br`, the half-maximal inhibitory concentration (IC50) in test [5] is 0.61 µM; in [6], above 100 µM; in [7], above 100 µM; in test [1], 0.61 µM; in test [8] it was 44 µM; in test [9], above 100 µM. The IC50 in test [10] is above 100 µM; in test [11], above 100 µM; in test [12] it was 1.45 µM; in test [2], above 10 µM. The inhibition at 15 µM in [4] is 77.1%.
Regarding `N#Cc1c(N)nc2sc(C(=O)c3ccc(Cl)c(Cl)c3)c(N)c2c1-c1ccccc1I`, the IC50 in test [1] is 70 µM; in test [2], above 100 µM.
In the same order, the values of `Nc1c(C(=O)c2ccc(Cl)cc2)sc2nc3c(c(-c4ccccc4I)c12)CCCC3` are above 10 µM and above 10 µM.
In the same order, the values of `N#Cc1sc2nc(N)c(C#N)c(-c3ccccc3Cl)c2c1N` are 0.13 µM and 0.4 µM.
In the same order, the values of `COc1ccccc1-c1c(C#N)c(N)nc2sc(C(=O)c3ccc(C)cc3)c(N)c12` are above 10 µM and above 10 µM.
Regarding `COc1ccccc1-c1c(C#N)c(N)nc2sc(C(=O)c3ccc(C(F)(F)F)cc3)c(N)c12`, the IC50 in test [1] and in test [2] was above 10 µM each time.
Consider `COc1ccccc1-c1c(C#N)c(N)nc2sc(C(=O)c3ccc(C#N)cc3)c(N)c12`, for which the IC50 in [1] and in test [2] was above 10 µM throughout.
On to `CCOc1ccccc1-c1c(C#N)c(N)nc2sc(C(=O)c3ccc(Cl)cc3)c(N)c12`, for which the IC50 in [1] and in test [2] was above 10 µM throughout.
Turning to `N#Cc1c(N)nc2sc(C(=O)c3ccc(C(F)(F)F)cc3)c(N)c2c1-c1ccccc1I`, the IC50 in test [1] and in test [2] was above 10 µM in each case.
Consider `N#Cc1c(N)nc2sc(C(=O)c3ccc(Cl)cc3)c(N)c2c1-c1ccccc1Br`, for which the IC50 in [1] and in test [2] was above 100 µM each time.
Consider `N#Cc1c(N)nc2sc(C(=O)Nc3ccc(Cl)cc3)c(N)c2c1-c1ccccc1I`, for which the IC50 in test [1] and in [2] was above 10 µM in each case.
For `N#Cc1c(N)nc2sc(C(=O)Nc3ccc(Cl)cc3)c(N)c2c1-c1ccccc1Cl`, the IC50 in test [1] and in test [2] was above 10 µM throughout.
`Nc1c(C(=O)c2ccccc2)sc2nc3c(c(-c4ccccc4I)c12)CCCC3`: the IC50 in test [1] and in test [2] was above 10 µM throughout.
On to `Cc1ccc(C(=O)c2sc3nc(N)c(C#N)c(-c4ccccc4I)c3c2N)cc1`, for which the IC50 is 3.2 µM in test [1] and above 10 µM in [2].
In the same order, the values of `N#Cc1sc2nc(N)c(C#N)c(-c3ccccc3I)c2c1N` are above 10 µM and above 10 µM.
In the same order, the values of `N#Cc1c(N)nc2sc(C(=O)c3ccccc3)c(N)c2c1-c1ccccc1I` are 2.4 µM and above 10 µM.
`N#Cc1c(N)nc2sc(C(=O)c3ccccc3Cl)c(N)c2c1-c1ccccc1I`: the IC50 in [1] and in test [2] was above 10 µM each time.
In turn, `N#Cc1c(N)nc2sc(C(=O)c3ccc(Cl)c(Cl)c3)c(N)c2c1-c1ccccc1Cl` showed an EC50 in test [3] of 3.7 µM. Also, the IC50 in test [1] is 2.7 µM; in test [2], above 10 µM. Further, the inhibition at 15 µM in [4] amounted to 100%.
As to `N#Cc1c(N)nc2sc(C(=O)c3cccc(Cl)c3)c(N)c2c1-c1cccs1`, the IC50 in test [1] and in test [2] was above 10 µM each time.
`COc1ccccc1-c1c(C#N)c(N)nc2sc(C(=O)c3ccc(Cl)cc3)c(N)c12`: the IC50 in [1] and in test [2] was above 10 µM throughout.
`COc1ccccc1-c1c(C#N)c(N)nc2sc(C#N)c(N)c12`: the IC50 in [1] and in [2] was above 10 µM throughout.
With `N#Cc1sc2nc(N)c(C#N)c(-c3ccccc3Br)c2c1N`, the figures for the IC50 in test [1] and in [2] were 0.8 µM and 1.3 µM, respectively.
In the same order, the values of `COc1ccccc1-c1c(C#N)c(N)nc2sc(C(=O)c3cccc(Cl)c3)c(N)c12` are 8.5 µM and above 10 µM.
Turning to `COc1ccc(C(=O)c2sc3nc(N)c(C#N)c(-c4ccccc4OC)c3c2N)cc1`, the IC50 in test [1] and in test [2] was above 10 µM each time.
As to `N#Cc1c(N)nc2sc(C(=O)c3cccc(Cl)c3)c(N)c2c1-c1ccccc1F`, the IC50 in test [1] was 10 µM; in [2], above 100 µM.
In the same order, the values of `N#Cc1c(N)nc2sc(C(=O)c3cccc(F)c3)c(N)c2c1-c1ccccc1Cl` are above 100 µM and above 100 µM.
As to `N#Cc1cccc(C(=O)c2sc3nc(N)c(C#N)c(-c4ccccc4Cl)c3c2N)c1`, the IC50 was 0.5 µM in [5]; above 100 µM in test [6]; above 100 µM in test [7]; 0.5 µM in test [1]; 100 µM in test [8]; above 100 µM in test [9]. Also, the IC50 is above 100 µM in test [10], above 100 µM in [11], 6.5 µM in test [12] and above 10 µM in test [2]. The compound also came in with an inhibition at 15 µM in [4] of 30.3%.
`N#Cc1c(N)nc2sc(C(=O)c3ccccc3)c(N)c2c1-c1ccccc1Br`: the concentration for half-maximal inhibition (IC50) in test [1] was 1.1 µM; in [2], above 10 µM.
In the same order, the values of `N#Cc1c(N)nc2sc(C(=O)c3ccc(Cl)cc3)c(N)c2c1-c1ccccc1` are above 100 µM and above 100 µM.
On to `COc1cccc(C(=O)c2sc3nc(N)c(C#N)c(-c4ccccc4Cl)c3c2N)c1`, for which the IC50 in test [1] was 1.7 µM; in test [2] it was above 10 µM. Moreover, in test [4], the inhibition at 15 µM stood at 63.5%.
On to `N#Cc1c(N)nc2sc(C(=O)c3cccc(Cl)c3)c(N)c2c1-c1ccccc1I`, for which the IC50 in [5] is 0.91 µM; in test [6], above 100 µM; in test [7], above 100 µM; in [1], 0.91 µM; in [8], 70 µM; in test [9], above 100 µM. Besides, the IC50 in [10] is above 100 µM; in test [11] it was above 100 µM; in [12], 2.75 µM; in test [2] it was above 10 µM. This compound gave an inhibition at 15 µM in test [4] of 65.4%.
On to `COc1ccc(C(=O)c2sc3nc(N)c(C#N)c(-c4ccccc4I)c3c2N)cc1`, for which the IC50 in test [1] was 1.7 µM; in test [2] it was above 10 µM.

For the origin of these results see ChEMBL document CHEMBL2311539, “3,6-Diamino-4-(2-halophenyl)-2-benzoylthieno[2,3-b]pyridine-5-carbonitriles are selective inhibitors of Plasmodium falciparum glycogen synthase kinase-3” (J Med Chem, 2013).
